# Data taken from publication PMC2854254 (Cell communication & adhesion, 2009).
# Read-outs that look alike come from different tables or passages of the source.
# Tests used:
# [1] = system: C×46 hemichannels and Panx1 channels; settings: oocytes; ref Bruzzone et al, 2006; cited from earlier work
# adenosine receptors = settings: ref Weiss et al., 2003; cited from earlier work
# murine erythrocytes = settings: ref Skals et al, 2009; cited from earlier work
# astrocytes = settings: nanomolar concentrations, ref Suadicani et al, 2006; cited from earlier work
# Panx1 = settings: nanomolar concentrations, astrocytes; ref Iglesias et al, 2008, 2009; cited from earlier work
# human erythrocytes = settings: ref Skas et al, 2009; cited from earlier work
# mPanx1-GFP [2] = molecular target: T1, mPanx1-GFP (Mus musculus, UniProt Q9JIP4); assay: Whole cell patch clamp of depolarization-induced; assay type: cell-based
# How it was run: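 Neuro2A cells in DMEM with 10% FCS, lipofectamine-transfected with mPanx1-GFP, recorded 24–36 h after replating. Whole-cell clamp at room temperature, held at −60 mV. Pipette CsCl/EGTA with 1 mM ATP. Currents evoked by 10-s ramps from −60 to +100 mV at 20-s intervals; kinetics from +100 mV current over 8.5 min. Test compound superfused at 1 nM–1 mM, washed out after a stable plateau. Dose-response curves; timing by ANOVA with Dunnett's test.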
# untagged mPanx1 = untagged mPanx1 (Mus musculus, UniProt Q9JIP4); assay type: cell-based
# How it was run: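 Neuro2A cells transfected with untagged mPanx1 construct. Whole-cell recording at room temperature on cells held at −60 mV, with pH 7.4 external and CsCl/EGTA/ATP pipette solutions. Channels activated by 10-s voltage ramps from −60 to +100 mV. Test compound superfused during ramps, then washed out to test reversibility.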
# mPanx1-GFP [3] = molecular target: T1, mPanx1-GFP; assay: Inside-out single channel patch clamp on Rin-m cells transfected with Panx1-GFP; assay type: cell-based; settings: for Effect on open time of Panx1-GFP channel: inside-out patch
# How it was run: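 Rin-m cells grown in RPMI with 5% fetal calf serum, under passage 20. Transfected overnight with 2 μg mPanx1-GFP via lipofectamine, then replated 24–36 h. Inside-out single-channel recordings at room temperature on brightly fluorescent cells. Bath pH 7.4 NaCl/Hepes; pipette CsCl/EGTA with 1 mM ATP. Test compound perfused 20 s, then washed out. Mean channel open time compared before, during and after.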
# [4] = 100 nM, listed as mefloquine from Bioblocks
# [5] = 100 nM, listed as mefloquine from Sigma
# T1 sequence (Q9JIP4 whole entry, the tested form may be a part): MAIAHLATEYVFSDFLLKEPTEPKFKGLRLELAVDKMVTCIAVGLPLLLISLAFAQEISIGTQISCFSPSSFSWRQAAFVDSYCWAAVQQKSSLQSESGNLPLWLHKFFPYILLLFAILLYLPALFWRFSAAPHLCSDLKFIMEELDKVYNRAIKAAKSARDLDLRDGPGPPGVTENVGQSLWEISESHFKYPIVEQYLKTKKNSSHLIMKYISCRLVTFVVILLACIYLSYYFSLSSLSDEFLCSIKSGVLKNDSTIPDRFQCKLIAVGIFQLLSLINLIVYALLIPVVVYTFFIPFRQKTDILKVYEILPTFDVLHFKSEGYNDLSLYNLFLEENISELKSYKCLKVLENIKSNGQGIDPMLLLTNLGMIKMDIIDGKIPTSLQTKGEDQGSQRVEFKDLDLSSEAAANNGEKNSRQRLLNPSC
# Chain of untagged mPanx1 (Q9JIP4 whole entry, the tested form may be a part): as above
structure (smiles),measurement,setting,value
CC1(C)[C@@H](OC(=O)CCC(=O)O)CC[C@]2(C)[C@H]3C(=O)C=C4[C@@H]5C[C@@](C)(C(=O)O)CC[C@]5(C)CC[C@@]4(C)[C@]3(C)CC[C@@H]12 [carbenoxolone],Difference in potency for blockade between C×46 hemichannels and Panx1 channels,[1],5–10 fold
"OC(c1cc(C(F)(F)F)nc2c(C(F)(F)F)cccc12)C1CCCCN1 (single isomer, unassigned; (-)) [(−)-erythro- enantiomer, (−)-erythro-(11S/2′R)-MFQ]",Binding to adenosine receptors,adenosine receptors,bind
O=C(O)c1ccccc1Nc1cccc(C(F)(F)F)c1 [flufenamic acid],Difference in potency for blockade between C×46 hemichannels and Panx1 channels,[1],5–10 fold
OC(c1cc(C(F)(F)F)nc2c(C(F)(F)F)cccc12)C1CCCCN1 (centres unmarked) [mefloquine],Concentration required for prevention of HIyA-induced hemolysis,murine erythrocytes,above 10 μM
same,Effect on dye uptake evoked by P2X7 receptor stimulation,astrocytes,block
same,Effect on depolarization- and BzATP-evoked Panx1 currents,Panx1,inhibit
same,Concentration required for prevention of HIyA-induced hemolysis,human erythrocytes,above 10 μM
OC(c1cc(C(F)(F)F)nc2c(C(F)(F)F)cccc12)C1CCCCN1 (racemic) [(±)-erythro-(R*/S*)-mefloquine],Time required for 50% blockade of Panx1 currents,mPanx1-GFP [2],1.5 min
same,Effect on Panx1-GFP currents evoked by depolarizing voltage ramps,mPanx1-GFP [2]; 10 nM,similarly reduced
same,Effect on Panx1-GFP currents evoked by depolarizing voltage ramps,mPanx1-GFP [2]; 100 nM,substantially reduced
same,Time at which current amplitudes were significantly reduced compared to control,"mPanx1-GFP [2]; 100 nM, currents at +100mV",1.5 min
same,Effect on Panx1-GFP currents evoked by depolarizing voltage ramps,mPanx1-GFP [2]; [4],similarly reduced
same,Effect on Panx1-GFP currents evoked by depolarizing voltage ramps,mPanx1-GFP [2]; [5],not affected
same,Effect on Panx1-GFP currents evoked by depolarizing voltage ramps,mPanx1-GFP [2]; 1μM,not affected
same,Effect on Panx1-GFP currents evoked by depolarizing voltage ramps,mPanx1-GFP [2]; 100μM,only minimally blocked
same,Time required for 50% blockade of Panx1 currents,mPanx1-GFP [2]; applied at 100nM,0.5 min
same,Times less potent than erythro-mefloquine racemate from the two other sources,mPanx1-GFP [2]; compared with Bioblocks and NCI-NIH racemate,"10,000 times"
same,Effect on untagged Panx1 currents,untagged mPanx1; 10 nM,similarly reduced
same,Effect on untagged Panx1 currents,untagged mPanx1; [4],similarly reduced
same,Effect on untagged Panx1 currents,untagged mPanx1; [5],not affected
same,Effect on untagged Panx1 currents,untagged mPanx1; 1μM,not affected
same,Effect on open time of Panx1-GFP channel,mPanx1-GFP [3]; 100nM perfused for 20 seconds,decreased
same,Effect on open time of Panx1-GFP channel,mPanx1-GFP [3]; 1 μM,did not appreciably affect
same,Mean open time of Panx1 channel after washout,mPanx1-GFP [3]; after washout of 100nM,restored
O[C@H](c1cc(C(F)(F)F)nc2c(C(F)(F)F)cccc12)[C@H]1CCCCN1 [(−)-threo-(11R/2′R)-mefloquine],Effect on Panx1-GFP currents evoked by depolarizing voltage ramps,mPanx1-GFP [2]; 1μM,prevented
same,Time required for 50% blockade of Panx1 currents,mPanx1-GFP [2]; applied at 10μM,1.5 min
